Assays:
Rhizoctonia solani [1] = experiment: Fungicidal activity against Rhizoctonia solani infected drug-pretreated cucumber two seeded leaves assessed as decrease in disease index at 500 ug/ml (acetone Rvb = 2.22 +/-0.79%); assay type: functional
How it was run: (§1)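 Greenhouse cucumber assay. Fungi kept on PDA at 4 °C and cultured at 24 ± 1 °C. Plants at the two-seed-leaf stage had leaves hand-sprayed at 500 μg/mL, then were inoculated and held at 24 ± 1 °C, >80% RH. Efficacy = (CK − PT)/CK × 100, from average disease indices.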

Botrytis cinerea [2] = experiment: Fungicidal activity against Botryotinia fuckeliana infected in drug-pretreated cucumber two seeded leaves assessed as decrease in disease index at 500 ug/ml (acetone Rvb = 1.53 +/-0.21%); assay type: functional; how it was run: as §1
Corynespora cassiicola [3] = experiment: Fungicidal activity against Corynespora cassiicola infected in drug-pretreated cucumber two seeded leaves assessed as decrease in disease index at 500 ug/ml (acetone Rvb = 5.23 +/-0.88%); assay type: functional; how it was run: as §1
Cladosporium cucumerinum [4] = experiment: Fungicidal activity against Cladosporium cucumerinum infected drug-pretreated cucumber two seeded leaves assessed as decrease in disease index at 500 ug/ml (acetone Rvb = 3.18 +/-0.75%); assay type: functional; how it was run: as §1
Corynespora cassiicola [5] = experiment: Fungicidal activity against Corynespora cassiicola infected in drug-pretreated cucumber two seeded leaves assessed as decrease in disease index at 75% WP formulation (acetone Rvb = 5.23 +/-0.88%); assay type: functional; how it was run: as §1
Cladosporium cucumerinum [6] = experiment: Fungicidal activity against Cladosporium cucumerinum infected drug-pretreated cucumber two seeded leaves assessed as decrease in disease index at 40% EC formulation (acetone Rvb = 3.18 +/-0.75%)
Botrytis cinerea [7] = experiment: Fungicidal activity against Botryotinia fuckeliana infected in drug-pretreated cucumber two seeded leaves assessed as decrease in disease index at 40% SC formulation (acetone Rvb = 1.53 +/-0.21%); assay type: functional; how it was run: as §1
Rhizoctonia solani [8] = experiment: Fungicidal activity against Rhizoctonia solani infected drug-pretreated cucumber two seeded leaves assessed as decrease in disease index at 3% AS formulation (acetone Rvb = 2.22 +/-0.79%); assay type: functional; how it was run: as §1

| Structure (SMILES) | Efficacy (Rhizoctonia solani [1]) [%] | Efficacy (Botrytis cinerea [2]) [%] | Efficacy (Corynespora cassiicola [3]) [%] | Efficacy (Cladosporium cucumerinum [4]) [%] | Efficacy (Corynespora cassiicola [5]) [%] | Efficacy (Cladosporium cucumerinum [6]) [%] | Efficacy (Botrytis cinerea [7]) [%] | Efficacy (Rhizoctonia solani [8]) [%] |
| --- | --- | --- | --- | --- | --- | --- | --- | --- |
| O=C(N/N=C/c1ccc(Cl)cc1)c1ccc(-c2ccccc2F)o1 | -5.2 | 27 | -3.05 | 37.3 | – | – | – | – |
| O=C(N/N=C/c1ccccc1)c1ccc(-c2ccc(Cl)cc2)o1 | 10.2 | 11 | 50.78 | -8.1 | – | – | – | – |
| O=C(N/N=C/c1ccccc1Cl)c1ccc(-c2ccc(F)cc2)o1 | 8 | 72 | 13.87 | -22 | – | – | – | – |
| O=[N+]([O-])c1ccccc1-c1ccc(-c2nnc(-c3ccc(Cl)cc3)o2)o1 | 94.38 | -30.02 | 15.17 | 17.2 | – | – | – | – |
| COc1ccc(-c2nnc(-c3ccc(-c4ccccc4[N+](=O)[O-])o3)o2)cc1 | 48.48 | 92.68 | 48.61 | 15 | – | – | – | – |
| CCOc1ccc(-c2nnc(-c3ccc(-c4ccccc4[N+](=O)[O-])o3)o2)cc1 | 65.58 | 33.75 | 74.71 | 8.89 | – | – | – | – |
| COc1ccc(-c2nnc(-c3ccc(-c4ccc([N+](=O)[O-])cc4)o3)o2)cc1 | -3.97 | 47.83 | 10.59 | 12.35 | – | – | – | – |
| CCOc1ccc(-c2nnc(-c3ccc(-c4ccc([N+](=O)[O-])cc4)o3)o2)cc1 | 63.47 | 77.78 | 25.49 | 16.48 | – | – | – | – |
| Fc1ccc(-c2ccc(-c3nnc(-c4ccccc4Cl)o3)o2)cc1 | 25.54 | 76.52 | 27.94 | 7.78 | – | – | – | – |
| O=C(N/N=C/c1ccc(Br)cc1)c1ccc(-c2ccccc2Cl)o1 | 57.85 | 91.76 | 28.79 | 19.75 | – | – | – | – |
| CC(=O)N1N=C(c2ccc(-c3ccc(Cl)cc3)o2)OC1c1ccccc1 (stereo not drawn) | 69.09 | 70.71 | 35.29 | 45.61 | – | – | – | – |
| CC(=O)N1N=C(c2ccc(-c3ccccc3Cl)o2)OC1c1ccc(Br)cc1 (stereo not drawn) | 14.3 | 23.23 | 32.03 | 16.67 | – | – | – | – |
| CC(=O)N1N=C(c2ccc(-c3ccccc3F)o2)OC1c1ccc(Cl)cc1 (stereo not drawn) | 66.28 | 18.89 | 28.85 | 31.11 | – | – | – | – |
| CC(=O)N1N=C(c2ccc(-c3ccc(F)cc3)o2)OC1c1ccccc1Cl (stereo not drawn) | 31.03 | 76.28 | 28.72 | 40 | – | – | – | – |
| CCC(=O)N1N=C(c2ccc(-c3ccccc3Cl)o2)OC1c1ccc(Br)cc1 (stereo not drawn) | 63.87 | 13.91 | 41.18 | 23.98 | – | – | – | – |
| CCC(=O)N1N=C(c2ccc(-c3ccc(F)cc3)o2)OC1c1ccccc1Cl (stereo not drawn) | 52.33 | -24.9 | 46.75 | 31.48 | – | – | – | – |
| O=C(NNC(=O)c1ccc(-c2ccccc2Cl)o1)c1ccc(Br)cc1 | 49.42 | 24.64 | 8.24 | 14.2 | – | – | – | – |
| Cc1ccc(C(=O)NNC(=O)c2ccc(-c3ccc(Cl)cc3)o2)cc1 | 19.8 | 4.35 | 50.87 | 29.8 | – | – | – | – |
| O=C(NNC(=O)c1ccc(-c2ccccc2[N+](=O)[O-])o1)c1ccc(Cl)cc1 | 95.56 | 79.58 | 66.09 | 14.44 | – | – | – | – |
| COc1ccc(C(=O)NNC(=O)c2ccc(-c3ccccc3[N+](=O)[O-])o2)cc1 | 56.45 | 35.5 | 28.35 | 2.61 | – | – | – | – |
| CCOc1ccc(C(=O)NNC(=O)c2ccc(-c3ccccc3[N+](=O)[O-])o2)cc1 | 78.93 | -43.27 | 18.82 | 10 | – | – | – | – |
| COc1ccc(C(=O)NNC(=O)c2ccc(-c3ccc([N+](=O)[O-])cc3)o2)cc1 | 24.45 | 29.9 | 36.36 | 57.89 | – | – | – | – |
| CCOc1ccc(C(=O)NNC(=O)c2ccc(-c3ccc([N+](=O)[O-])cc3)o2)cc1 | 71.9 | 79.13 | 38.24 | 28.35 | – | – | – | – |
| O=C(NNC(=O)c1ccccc1Cl)c1ccc(-c2ccc(F)cc2)o1 | 69.35 | 89.57 | 34.26 | 30.32 | – | – | – | – |
| Clc1ccccc1-c1ccc(-c2nnc(-c3ccc(Br)cc3)o2)o1 | -1.16 | -2.61 | 90.59 | 17.9 | – | – | – | – |
| Cc1ccc(-c2nnc(-c3ccc(-c4ccc(Cl)cc4)o3)o2)cc1 | 24.13 | 42.38 | 28.24 | 5.85 | – | – | – | – |
| N#Cc1c(Cl)c(Cl)c(Cl)c(C#N)c1Cl [CHLOROTHALONIL] | – | – | – | – | 93.53 | – | – | – |
| C[Si](Cn1cncn1)(c1ccc(F)cc1)c1ccc(F)cc1 [FLUSILAZOLE] | – | – | – | – | – | 95.56 | – | – |
| Cc1cc(C)nc(Nc2ccccc2)n1 [PYRIMETHANIL] | – | – | – | – | – | – | 69.57 | – |
| OCC1=C[C@H](N[C@H]2C[C@H](CO)[C@@H](O[C@@H]3O[C@H](CO)[C@@H](O)[C@H](O)[C@H]3O)[C@H](O)[C@H]2O)[C@H](O)[C@@H](O)[C@@H]1O [VALIDAMYCIN] | – | – | – | – | – | – | – | 93.68 |

From ChEMBL document CHEMBL3045525, “Synthesis and fungicidal activity of novel 2,5-disubstituted-1,3,4-oxadiazole derivatives” (2012)
